Activity and IC50 data for three compounds are collected here from ChEMBL document CHEMBL1158063, “Awajanomycin, a Cytotoxic gamma-lactone-delta-lactam metabolite from marine-derived Acremonium sp. AWA16-1” (J Nat Prod, 2006).

In brackets after ≈: the same amount, converted by molar mass. Activity calls are given as the source filed them. No cut-off for these calls is given here.

Test [1] deals with Escherichia coli. Put plainly: Antimicrobial activity against Escherichia coli IFO 3301 at 50 ug/disk after 48 hrs by paper disk method. The format is functional, organism-based. The procedure, abridged:
(§1)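 Paper disk diffusion on nutrient broth agar plates seeded with the test strain. Sample loaded at 50 µg per 6 mm disk, air-dried, and placed on the agar surface. Growth-inhibition zone measured after 48 h incubation at 30 °C.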

Test [2] concerns A549. Kind of test: Cytotoxicity against human A549 cells after 72 hrs by alamar blue assay. The settings on record: A549, 72 h. The format is functional, cell-based. The procedure, abridged: (§2)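 A549 lung adenocarcinoma cells in DMEM with 10% FBS were seeded at 8 × 10^3 cells/well and preincubated 14 h at 37 °C under 5% CO2. Serially diluted samples were then added for 72 h. Alamar Blue was added for a further 4 h, and viability was read as absorbance at 590 nm.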
(In general: Alamar Blue is a resazurin reagent that responds to reducing activity.)

Test [3] deals with Bacillus subtilis. Put plainly: Antimicrobial activity against Bacillus subtilis IFO 3134 at 50 ug/disk after 48 hrs by paper disk method. Format: functional, organism-based. The procedure, abridged:
as §1

Test [4] relates to Alphaproteobacteria. Put plainly: Antimicrobial activity against Alphaproteobacteria MBIC3368 at 50 ug/disk after 48 hrs by paper disk method. The format is functional, organism-based. The essentials: (§3)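 Paper disk method on marine broth agar seeded with the marine strain. Each 6 mm disk was loaded with 50 µg sample, air-dried, and laid on the plate. Inhibition zone read after 48 h at 30 °C.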

Test [5] concerns Staphylococcus aureus. Put plainly: Antimicrobial activity against Staphylococcus aureus IFO 12732 at 50 ug/disk after 48 hrs by paper disk method. The format is functional, organism-based. The procedure, abridged:
as §1

Test [6] concerns Salinivibrio costicola. Put plainly: Antimicrobial activity against sSalinivibrio costicola ATCC 33508 at 50 ug/disk after 48 hrs by paper disk method. The format is functional, organism-based. The essentials:
as §3

Test [7] relates to Leeuwenhoekiella marinoflava. Kind of test: Antimicrobial activity against Cytophaga marinoflava IFO 14170 at 50 ug/disk after 48 hrs by paper disk method. Format: functional, organism-based. The procedure, abridged:
as §3

Test [8] concerns Candida albicans. Put plainly: Antimicrobial activity against sCandida albicans IFO 1060 at 50 ug/disk after 48 hrs by paper disk method. The format is functional, organism-based. The essentials: as §1
Test [9] has as its system A549. Kind of test: Cytotoxicity against human A549 cells after 72 hrs up to 125 ug/mL by alamar blue assay. The format is functional, cell-based. The essentials:
as §2

Regarding `CCCCCCCC(O)/C=C/[C@@H]1[C@H](O)[C@@H](C)NC(=O)[C@]1(O)CO` (some centres undefined), the result in [1], in [3], in [4], in test [5], in test [6] and in test [7] was inactive. Further, the outcome in test [8] was inactive. The same compound came in with an IC50 in [2] of 46.4 µg/mL (≈ 141 µM).

With `CCCCCCCC(O)/C=C/[C@@H]1[C@@H]2OC(=O)[C@@]1(O)C(=O)N[C@@H]2C` (some centres undefined) [AWAJANOMYCIN], the outcome in [1], in test [3], in test [4], in test [5], in test [6] and in test [7] was inactive. Moreover, in test [8], the outcome was inactive. For the same compound, the IC50 in [2] turned out to be 27.5 µg/mL (≈ 84.5 µM).

As to `CCCCCCCC(O)/C=C/[C@@H]1[C@H](O)[C@@H](C)NC(=O)[C@]1(O)C(=O)O` (some centres undefined), the outcome in test [1], in test [3], in [4], in test [5], in [6] and in [9] was inactive. For the same compound, the outcome in test [7] and in test [8] was inactive.

In general, IC50 refers to the concentration needed to halve the response being measured. A high value points to weaker potency in that assay.
